Results gathered from unrelated publications.
Toll-like receptor 1/2: Toll-like receptor 1/2 (Homo sapiens, UniProt O60603+Q15399)
Chymotrypsinogen A: Chymotrypsinogen A (Bos taurus, UniProt P00766)

| Compound | target | test | conditions | endpoint | result |
| --- | --- | --- | --- | --- | --- |
| Cc1cc(Nc2cc3ncccc3c(N[C@@H]3C[C@H]4CC[C@@H](C3)N4CCC#N)n2)n[nH]1 | Cyclin-dependent kinase 4, with cyclin D1 (CDK4, Homo sapiens, UniProt P11802) | binding, competition with immobilised ligand |  | Kd | 150 nM |
| CCCCc1ccc(-c2cn(-c3cc([N+](=O)[O-])ccc3NC)cn2)cc1 | Toll-like receptor 1/2 | reporter gene, agonist |  | EC50 | 230 nM |
| Cc1cnc(-c2ccc(-c3ccc(NC(=O)Nc4c(F)cc(F)cc4F)cc3F)c3c2C(=O)NC3)[nH]1 | Myosin-IIIb (MYO3B, Homo sapiens, UniProt Q8WXR4) | binding, competition with immobilised ligand |  | Kd | 76 nM |
| CNc1ccc(C(F)(F)F)cc1-n1cnc(-c2ccc(C(F)(F)F)cc2)c1 | Toll-like receptor 1/2 | reporter gene, agonist |  | EC50 | 240 nM |
| Cc1cc2nc3c(=O)[nH]c(=O)nc-3n(C[C@H](O)[C@H](O)[C@H](O)COP(=O)(O)OP(=O)(O)OC[C@H]3O[C@@H](n4cnc5c(N)ncnc54)[C@H](O)[C@@H]3O)c2cc1C | Pumilio homolog 2 (Homo sapiens, UniProt Q8TB72) | binding | lysate | Kd | 15 nM |
| CCCC[C@H](NC(=O)[C@H](CCCCN)NC(=O)[C@H](CO)NC(=O)[C@H](CO)NC(=O)OCc1ccccc1)C(=O)N[C@@H](Cc1ccccc1)B(O)O | Chymotrypsinogen A | enzyme activity, inhibitor, fluorescence |  | Ki | 18.1 nM |
| CC(C)C[C@H](NC(=O)[C@H](Cc1ccccc1)NC(=O)[C@@H](N)Cc1ccc(O)cc1)C(=O)N[C@@H](Cc1ccccc1)C(=O)N[C@@H](CCCNC(=N)N)C(=O)N1CCC[C@H]1C(=O)N[C@@H](CCCNC(=N)N)C(=O)N[C@@H](CC(N)=O)C(N)=O | Neuromedin-U receptor 1 (Mus musculus, UniProt O55040) | β-arrestin recruitment, agonist |  | EC50 | 11.5 nM |
| NC(=O)C1=CN([C@@H]2O[C@H](COP(=O)(O)OP(=O)(O)OC[C@H]3O[C@@H](n4cnc5c(N)ncnc54)[C@H](O)[C@@H]3O)[C@@H](O)[C@H]2O)C=CC1 | ADH1 (Saccharomyces cerevisiae, UniProt P00330, H16R) | enzyme activity, inhibitor |  | Ki | 12000 nM |
| CNc1ccc(C(=O)OC)cc1-n1cnc(-c2ccc(C(F)(F)F)cc2)c1 | Toll-like receptor 1/2 | reporter gene, agonist |  | EC50 | > 100000 nM |
| O=C(Cn1cc(CN2CCN(c3cc4c(cc3F)c(=O)c(C(=O)O)cn4C3CC3)CC2)nn1)Nc1ccc(S[C@@H]2O[C@H](CO)[C@H](O)[C@H](O)[C@H]2O)cc1 | PA-I galactophilic lectin (lecA, Pseudomonas aeruginosa, UniProt Q05097) | ligand displacement, FP |  | Ki | 3820 nM |
| CCCC[C@H](NC(=O)[C@H](CCC(N)=O)NC(=O)[C@H](CO)NC(=O)[C@H](Cc1ccccc1)NC(=O)CCCCCN)C(=O)N[C@@H](CCCBr)B1O[C@@H]2C[C@@H]3C[C@@H](C3(C)C)[C@]2(C)O1 | Chymotrypsinogen A | enzyme activity, inhibitor, fluorescence |  | Ki | 496 nM |
| CNc1ccc([N+](=O)[O-])cc1-n1cnc(-c2ccc3ccccc3c2)c1 | Toll-like receptor 1/2 | reporter gene, agonist |  | EC50 | 420 nM |
| OC[C@@H]1[C@@H](O)[C@H](O)[C@@H](O)[C@@H]2O[C@H]12 | Beta-glucosidase (GBA2, Homo sapiens, UniProt Q9HCG7) | enzyme activity, inhibitor | pH 5.5, lysate | IC50 | 350 nM |
